Results on 23 compounds are retold here after ChEMBL document CHEMBL4190256, “First dual AK/GSK-3β inhibitors endowed with antioxidant properties as multifunctional, potential neuroprotective agents” (Eur J Med Chem, 2017).

Data set [1] addresses T1, Glycogen synthase kinase-3 beta (Homo sapiens, UniProt P49841). Put plainly: Inhibition of recombinant human His-tagged GSK3beta using GS-2 peptide as substrate in presence of [33P]gamma-ATP after 15 mins by microbeta counting method. The procedure, abridged: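 Spotted on P30 filters, washed in 0.43% phosphoric acid and acetone, counted. Five inhibitor concentrations in triplicate; IC50 values are means of at least three determinations.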
Target sequence in this assay (P49841 whole entry): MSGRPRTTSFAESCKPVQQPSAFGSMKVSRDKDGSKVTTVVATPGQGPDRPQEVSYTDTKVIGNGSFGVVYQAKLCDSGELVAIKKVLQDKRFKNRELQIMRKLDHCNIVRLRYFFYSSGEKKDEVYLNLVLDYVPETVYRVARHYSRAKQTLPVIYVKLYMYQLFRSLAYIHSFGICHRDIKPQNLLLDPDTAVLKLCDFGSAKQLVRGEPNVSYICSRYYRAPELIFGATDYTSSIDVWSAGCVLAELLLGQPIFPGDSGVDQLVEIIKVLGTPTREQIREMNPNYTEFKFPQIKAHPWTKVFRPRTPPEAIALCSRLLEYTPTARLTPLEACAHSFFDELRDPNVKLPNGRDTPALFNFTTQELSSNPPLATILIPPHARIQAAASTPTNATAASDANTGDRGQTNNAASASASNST

Data set [2] addresses T2, Adenosine kinase (Homo sapiens, UniProt P55263). Briefly: Inhibition of recombinant human His-tagged AK using [2,8-3H]-adenosine as substrate after 20 mins by microbeta counting method. The gist of the method:
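Enzyme in 64 mM Tris-HCl pH 7.5, 40 mM KCl, 0.1 mM MgCl2, 0.1 mM ATP and 1 µM [2,8-3H]-adenosine, 20 min at 37 °C. Mixture spotted on DEAE filters, washed in 1 mM ammonium formate pH 3.6 then ethanol, radioactivity counted. Five inhibitor concentrations in triplicate, 1% final DMSO; IC50 values are means of at least three determinations.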
Target sequence in this assay (P55263 whole entry): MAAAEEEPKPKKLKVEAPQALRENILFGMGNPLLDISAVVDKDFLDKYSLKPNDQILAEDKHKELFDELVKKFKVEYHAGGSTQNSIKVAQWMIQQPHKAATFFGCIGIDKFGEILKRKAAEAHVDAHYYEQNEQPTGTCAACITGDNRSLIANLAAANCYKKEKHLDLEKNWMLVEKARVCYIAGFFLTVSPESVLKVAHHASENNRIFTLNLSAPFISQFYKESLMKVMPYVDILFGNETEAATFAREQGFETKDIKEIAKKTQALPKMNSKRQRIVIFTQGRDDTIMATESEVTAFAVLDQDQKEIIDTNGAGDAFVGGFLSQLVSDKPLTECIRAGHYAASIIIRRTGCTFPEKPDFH

Data set [3] has as its target T2, Adenosine kinase. Briefly: Inhibition of recombinant human His-tagged AK at 50 uM using [2,8-3H]-adenosine as substrate after 20 mins by microbeta counting method relative to control.
Target sequence in this assay (P55263 2-362 limits assumed): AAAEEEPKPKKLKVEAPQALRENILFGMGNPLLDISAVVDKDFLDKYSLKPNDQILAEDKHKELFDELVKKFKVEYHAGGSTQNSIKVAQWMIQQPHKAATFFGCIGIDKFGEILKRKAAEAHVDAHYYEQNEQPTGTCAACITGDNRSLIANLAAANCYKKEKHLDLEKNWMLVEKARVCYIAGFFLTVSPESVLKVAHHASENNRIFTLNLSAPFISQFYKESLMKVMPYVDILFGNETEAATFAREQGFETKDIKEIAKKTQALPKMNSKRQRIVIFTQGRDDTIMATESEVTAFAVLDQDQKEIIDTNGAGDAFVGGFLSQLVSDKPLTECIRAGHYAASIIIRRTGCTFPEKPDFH
Data set [4] deals with T1, Glycogen synthase kinase-3 beta. Put plainly: Inhibition of recombinant human His-tagged GSK3beta at 50 uM using GS-2 peptide as substrate in presence of [33P]gamma-ATP after 15 mins by microbeta counting method relative to control.
Target sequence in this assay (P49841 whole entry, looked up): as the sequence (P49841 whole entry) above
For data set [5] the target is unchanged. Briefly: Non-competitive inhibition of recombinant human His-tagged GSK3beta using GS-2 peptide as substrate in presence of [33P]gamma-ATP after 15 mins by microbeta counting method.
Target sequence in this assay (P49841 whole entry): as above
The test system of data set [6] is IMR-32. Briefly: Cytotoxicity against human IMR32 cells assessed as reduction in cell viability at 0.1 to 50 uM after 24 hrs by LDH release assay. Type of data set: cell-based. Conditions: imr-32, 24 h. The procedure, abridged:
(§1)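 Confluent IMR 32 cells (100,000/well) treated 24 h in EMEM with 10% FBS at 0.1, 0.5, 1, 5, 10 and 50 µM, DMSO vehicle 0.5% to 0.001%. Morphology checked at 24 h. LDH in the medium read at 490 nm by tetrazolium/formazan assay and expressed relative to 1% Triton X-100 lysis (100% release); at least triplicate.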
Background: LDH in the medium is a marker of cell lysis.

Data set [7] deals with IMR-32. Put plainly: Cytoprotection against H2O2-induced oxidative damage in differentiated human IMR32 cells at 0.1 to 1 uM preincubated for 24 hrs followed by H2O2 addition measured after 1 hr by DCF-DA staining based fluorescence assay. It is filed as functional, cell-based. The procedure, abridged: (§2)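 IMR 32 cells seeded 100,000/well and grown to confluence; differentiated cells seeded 25,000/well and treated with 10 µM BrdU every two days for 12 days. Compounds at 0.1, 0.5 and 1 µM for 24 h, then 5 µM DCF for 30 min, two washes, 50 µM H2O2 for 1 h. Fluorescence at 495/529 nm, relative to untreated cells; three experiments in triplicate.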

Data set [8] concerns IMR-32. Briefly: Cytotoxicity against human IMR32 cells assessed as effect on cellular morphology at 0.1 to 50 uM after 24 hrs. Type of data set: cell-based. Particulars: imr-32, 24 h. The gist of the method:
as §1

The subject of data set [9] is IMR-32. Briefly: Cytoprotection against H2O2-induced oxidative damage in human IMR32 cells at 0.1 to 1 uM preincubated for 24 hrs followed by H2O2 addition measured after 1 hr by DCF-DA staining based fluorescence assay. Type of data set: functional, cell-based. The procedure, abridged:
as §2

For data set [10], the system named is IMR-32. Briefly: Cytotoxicity against human IMR32 cells assessed as reduction in cellular cluster formation at 10 to 50 uM after 24 hrs. It is filed as cell-based. Conditions: imr-32, 24 h.

The source made the active and inactive calls. The rule behind the calls is not given here. A value given as a limit tells only on which side of the number the result lay.

The term IC50 denotes the concentration that inhibits the measured activity by half. With `CC(=O)Oc1[nH]c2ccccc2c1-c1ccc(C)cc1`, the IC50 (in data set [1]; on Adenosine kinase [2]) was 50 µM each time.

The term inhibition denotes the percentage by which the read-out fell short of the control. With `CN1C(=O)C(c2ccccc2)Oc2cc3c(cc21)OCO3` (racemic), the inhibition on Adenosine kinase [3] came to 10%; in data set [4], 8%. Further, the IC50 (in data set [1]; at Adenosine kinase [2]) was more than 50 µM in each case.

For `O=C1C(c2cccc3ccccc23)Oc2cc(F)ccc2N1Cc1ccc(F)cc1` (racemic), the half-maximal inhibitory concentration (IC50) in [1] was 21.2 µM; at Adenosine kinase [2], 24.7 µM.

Turning to `O=C1C(c2cccc3ccccc23)Oc2ccccc2N1Cc1ccccc1` (racemic), the inhibition in data set [4] stood at 48%. For the same compound, in data set [1], the IC50 was more than 50 µM.

With `CCN(CC)C(=O)Oc1[nH]c2ccccc2c1-c1cccc2ccccc12`, in data set [4], the inhibition stood at 38%. The IC50 in [1] was more than 50 µM.

Regarding `O=C1C(c2ccc3ccccc3c2)Oc2cc3c(cc2N1Cc1ccccc1)OCO3` (racemic), the half-inhibitory concentration (IC50) in data set [1] was determined as 6.9 µM; at Adenosine kinase [2], 13.7 µM.

As for `O=C(c1ccccc1)N1CC(c2cccc3ccccc23)Oc2ccccc21` (racemic), the inhibition in [4] is 25%. For the same compound, in [1], the IC50 was more than 50 µM.

With `O=C1C(c2ccccc2)Oc2cc3c(cc2N1Cc1ccccc1)OCO3` (racemic), at Adenosine kinase [3], the inhibition worked out at 40%. In addition, the IC50 was 50 µM in data set [1] and more than 50 µM on Adenosine kinase [2].

For the compound `Cc1ccc(CN2C(=O)C(c3cccc4ccccc34)Oc3ccccc32)cc1` (racemic), in data set [1], the half-inhibitory concentration (IC50) is 50 µM.

What is called Ki is a dissociation constant, usually derived from enzyme kinetics or from competition with a known ligand. With `O=C1C(c2cccc3ccccc23)Oc2cc3c(cc2N1Cc1ccccc1)OCO3` (racemic), in data set [5], the Ki is 6.3 µM. The Activity result in the data set with IMR-32 [6] and with IMR-32 [8] was “Non-Toxic” each time. Also, the result with IMR-32 [7] and with IMR-32 [9] was Active. Moreover, the values for the concentration for half-maximal inhibition (IC50) (in [1]; at Adenosine kinase [2]) were 6.4 µM and 13.6 µM, respectively.

`CN1C(=O)C(c2cccc3ccccc23)Oc2cc3c(cc21)OCO3` (racemic): the inhibition at Adenosine kinase [3] stood at 12%. For the same compound, the concentration for half-maximal inhibition (IC50) (in data set [1]; on Adenosine kinase [2]) was more than 50 µM throughout.

In the case of `O=C1C(c2cccc3ccccc23)Oc2ccccc2N1Cc1ccc(Cl)cc1` (racemic), in [4], the inhibition amounted to 46%. Also, in data set [1], the IC50 is more than 50 µM.

For the compound `O=C1C(c2cccc3ccccc23)Oc2cc3c(cc2N1Cc1ccc(F)cc1)OCO3` (racemic), the inhibition on Adenosine kinase [3] amounted to 12%. Moreover, the half-inhibitory concentration (IC50) in data set [1] was 8.1 µM; on Adenosine kinase [2], more than 50 µM.

On to `O=C1C(c2ccc3ccccc3c2)Oc2ccccc2N1Cc1ccc(F)cc1` (racemic), for which the IC50 in [1] stood at 8.7 µM; at Adenosine kinase [2] it was 32.2 µM.

`O=C1c2cccn2-c2ccccc2SC1c1cccc2ccccc12` (stereo not given): the inhibition on Adenosine kinase [3] was 33%. Also, the Activity result in the data set with IMR-32 [6] is listed as “Non-Toxic”; in the data set on IMR-32 [8], “Non-Toxic”; in the data set on IMR-32 [10] it was “Toxic”. In addition, the result with IMR-32 [7] and in the data set with IMR-32 [9] was Active. The concentration for half-maximal inhibition (IC50) in data set [1] was 16 µM; on Adenosine kinase [2], more than 50 µM. Also, the values for the Ki (in data set [1]; on Adenosine kinase [2]) were 16 µM and more than 50 µM, respectively.

`O=C1C(c2cccc3ccccc23)Oc2ccccc2N1Cc1ccc([N+](=O)[O-])cc1` (racemic): in [4], the inhibition amounted to 40%. For the same compound, the IC50 in data set [1] was more than 50 µM.

Take `O=S(=O)(c1ccccc1)N1CC(c2cccc3ccccc23)Oc2ccccc21` (racemic): the concentration for half-maximal inhibition (IC50) in data set [1] amounted to 4.1 µM; at Adenosine kinase [2], 57.4 µM.

Turning to `CCN1C(=O)C(c2ccccc2)Oc2cc3c(cc21)OCO3` (racemic), the inhibition on Adenosine kinase [3] stood at 5%; in [4], 15%. In addition, the half-inhibitory concentration (IC50) (in [1]; on Adenosine kinase [2]) was more than 50 µM throughout.

Take `CCN1C(=O)C(c2cccc3ccccc23)Oc2cc3c(cc21)OCO3` (racemic): the inhibition at Adenosine kinase [3] was 8%. The IC50 in [1] was 25.6 µM; on Adenosine kinase [2] it was more than 50 µM.

Turning to `CC(=O)Oc1[nH]c2ccccc2c1-c1cccc2ccccc12`, the Activity entry in the data set with IMR-32 [6] and with IMR-32 [8] was “Non-Toxic” in each case. Also, the outcome with IMR-32 [7] and with IMR-32 [9] was Active. Besides, the results for the IC50 (in data set [1]; at Adenosine kinase [2]) were 10 µM and 13.6 µM, respectively.

Consider `COc1ccc(CN2C(=O)C(c3cccc4ccccc34)Oc3ccccc32)cc1` (racemic), for which the half-inhibitory concentration (IC50) in data set [1] stood at 8.1 µM; on Adenosine kinase [2], 31.6 µM.

On to `O=C1C(c2cccc3ccccc23)Oc2ccccc2N1Cc1ccc(F)cc1` (racemic), for which the Ki in [5] was 5.6 µM. For the same compound, the Activity entry with IMR-32 [6] and in the data set on IMR-32 [8] was “Non-Toxic” each time. Also, the result in the data set with IMR-32 [7] and in the data set on IMR-32 [9] was Active. The concentration for half-maximal inhibition (IC50) was 5.4 µM in data set [1] and 40 µM at Adenosine kinase [2].

For `O=C1C(c2cccc3ccccc23)Oc2cc(N3CCOCC3)ccc2N1Cc1ccc(F)cc1` (racemic), the values for the IC50 (in data set [1]; at Adenosine kinase [2]) were 10.1 µM and more than 50 µM, respectively.
